pIC50: −log10 of the molar value. Calls of active or inactive are those of the source. No cut-off for these calls is given here.
Assays:
Caco-2 [1] = test: Antiproliferative activity against human Caco2 cells assessed as reduction in cell growth after 72 hrs by MTT assay; format: functional, cell-based; settings: Caco-2, 72 h
In short: (§1)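 Cells were switched after 24 h to medium containing compound, diluted from a 10 mM DMSO stock to a final 0.5% DMSO, with vehicle controls. Exposure was 72 h, then MTT (0.25 mg/mL final) for 3 h. Formazan was dissolved in DMSO and read at 570 nm minus 690 nm background. Triplicate wells were normalised to DMSO as 100%. IC50 came from dose-response curves over at least six experiments.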

A549 [2] = test: Antiproliferative activity against human A549 cells assessed as reduction in cell growth after 72 hrs by MTT assay; format: functional, cell-based; settings: A549, 72 h; in short: as §1
U-87 MG = test: Antiproliferative activity against human U-87 MG cells assessed as reduction in cell growth after 72 hrs by MTT assay; format: functional, cell-based; settings: U-87MG ATCC; in short: as §1
[3] = (§2) Protection against IL1beta/IFNgamma-induced cell death in […] cells assessed as reduction in cell death at 1 uM preincubated for 1 hr followed by IL1beta/IFNgamma addition and measured after 16 hrs by TUNEL assay relative to control; format: functional; design: scale not given: the % may be the effect or the level left; settings: time 17 hrs
In short: (§3)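 INS-1 insulinoma cells grown in RPMI (10% fetal calf serum, 2 mM glutamine, 10 mM HEPES, 1 mM pyruvate) at 37 °C, 5% CO2 to ~70% confluency. Pretreated 1 h with the hydroxy fatty acid in DMSO (final 0.10%), then IL-1β 20 ng/mL + IFNγ 200 ng/mL for 16 h. Cells were cytospun, PFA-fixed and permeabilised, then TUNEL/DAPI stained. Apoptotic cells counted as % of total, ≥3 fields per slide, 3–5 independent experiments.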

A549 [4] = test: Induction of apoptosis in human A549 cells assessed as increase in activated caspase-3 at 50 uM measured after 72 hrs by DAPI and immunostaining based assay; format: functional, cell-based
In short: (§4)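 A549 cells (DMEM, 4.5 g/L glucose, 10% heat-inactivated FBS) were grown on poly-L-lysine-coated coverslips and exposed to 50 μM or DMSO vehicle for 72 h. They were fixed in 4% PFA and blocked with 5% FBS/0.1% Triton X-100. Staining was rabbit anti-phospho-histone H3 or anti-cleaved caspase-3 overnight at 4 °C, then Alexa488 secondary and DAPI. Read-out was % positive nuclei over DAPI, n = 8 fields.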

[5] = (§5) Protection against IL1beta/IFNgamma-induced cell death in […] cells assessed as reduction in cell death at 10 uM preincubated for 1 hr followed by IL1beta/IFNgamma addition and measured after 16 hrs by TUNEL assay relative to control; format: functional; design: scale not given: the % may be the effect or the level left; settings: time 17 hrs; in short: as §3
[6] = Toxicity in […] assessed as induction of apoptotic cell death at 1 to 10 uM measured after 1 hr by TUNEL assay; format: cell-based; settings: ins1, 10 µM; dose 1-10 µM
In short: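 INS-1 cells (RPMI, 10% FCS, 10 mM HEPES, 1 mM pyruvate, 37 °C, 5% CO2) were grown to ~70% confluency. They were pretreated 1 h with 1 or 10 μM (final DMSO 0.10%), then given vehicle or IL-1β 20 ng/mL + IFNγ 200 ng/mL for 16 h. Cells were cytospun, PFA-fixed, permeabilised, TUNEL-stained and DAPI-counterstained. Result was % TUNEL-positive nuclei from ≥3 fields per slide, 3–5 independent experiments, mean ± SEM.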

A549 [7] = test: Cell cycle arrest in human A549 cells assessed as reduction in histone H3 phosphorylation at 50 uM measured after 72 hrs by DAPI and immunostaining based assay; format: functional; in short: as §4
INS1 [8] = test: as §2; format: functional; settings: Rattus norvegicus, time 17.0 hrs; in short: as §3
[9] = biological target: Signal transducer and activator of transcription 3 (Homo sapiens) (UniProt P40763); test: Down regulation of STAT3 phosphorylation in human A549 cells at 50 uM by Western blot analysis; format: cell-based
In short: (§6)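 Treated and untreated A549 cells were lysed in RIPA and spun at 17,000g for 15 min at 4 °C. 35 μg protein was run on SDS-PAGE and transferred to nitrocellulose, then blocked with 5% BSA in TBS-0.1% Tween 20. Probes were anti-phospho-STAT3 (1:1000), anti-STAT3 (1:1000) and anti-β-actin (1:20,000) overnight at 4 °C, then secondary for 1.30 h. Relative protein expression was quantified.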

SF-268 [10] = test: Antiproliferative activity against human SF-268 cells assessed as reduction in cell growth after 72 hrs by MTT assay; format: functional, cell-based; settings: SF-268, 72 h; in short: as §1
A549 [11] = test: Reduction in STAT3 mRNA level in human A549 cells at 50 uM by RT-qPCR analysis; format: functional, cell-based
In short: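 STAT3 mRNA in DMSO- versus compound-treated A549 cells was measured by quantitative real-time RT-PCR, normalised to β-actin mRNA.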

A549 [12] = test: Reduction in total STAT3 expression in human A549 cells at 50 uM by Western blot analysis; format: functional, cell-based; in short: as §6
SF-268 [13] = test: Antiproliferative activity against human SF-268 cells assessed as reduction in cell growth at 10 to 100 uM after 72 hrs by MTT assay; format: functional, cell-based; settings: dose 10-100 µM; in short: as §1
A549 [14] = test: Antiproliferative activity against human A549 cells assessed as reduction in cell growth at 10 to 100 uM after 72 hrs by MTT assay; format: functional, cell-based; settings: dose 10-100 µM; in short: as §1
Caco-2 [15] = test: Antiproliferative activity against human Caco2 cells assessed as reduction in cell growth at 10 to 100 uM after 72 hrs by MTT assay; format: functional, cell-based; settings: dose 10-100 µM; in short: as §1
INS1 [16] = test: as §5; format: functional; settings: Rattus norvegicus, time 17.0 hrs; in short: as §3

Sequence of Signal transducer and activator of transcription 3 (Homo sapiens) (P40763 whole entry): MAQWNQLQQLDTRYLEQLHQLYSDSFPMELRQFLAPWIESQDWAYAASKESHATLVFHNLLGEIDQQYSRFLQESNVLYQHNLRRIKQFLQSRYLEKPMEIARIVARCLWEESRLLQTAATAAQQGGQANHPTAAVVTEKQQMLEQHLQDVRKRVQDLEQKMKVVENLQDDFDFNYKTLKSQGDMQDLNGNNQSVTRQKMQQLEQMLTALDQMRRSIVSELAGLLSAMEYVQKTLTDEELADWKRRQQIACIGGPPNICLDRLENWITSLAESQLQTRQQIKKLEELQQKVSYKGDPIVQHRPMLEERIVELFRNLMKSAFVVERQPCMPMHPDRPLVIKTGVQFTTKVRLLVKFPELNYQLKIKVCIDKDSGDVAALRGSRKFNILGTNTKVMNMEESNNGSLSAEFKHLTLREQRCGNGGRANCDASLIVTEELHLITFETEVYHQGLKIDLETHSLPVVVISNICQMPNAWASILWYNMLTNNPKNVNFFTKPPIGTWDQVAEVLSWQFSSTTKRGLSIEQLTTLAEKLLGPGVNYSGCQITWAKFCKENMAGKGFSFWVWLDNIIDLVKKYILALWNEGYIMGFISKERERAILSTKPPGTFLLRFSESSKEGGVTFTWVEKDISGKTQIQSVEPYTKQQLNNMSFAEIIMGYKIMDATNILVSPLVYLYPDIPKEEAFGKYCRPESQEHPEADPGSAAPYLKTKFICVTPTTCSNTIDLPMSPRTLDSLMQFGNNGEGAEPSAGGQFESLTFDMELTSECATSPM

SMILES	pIC50 (Caco-2 [1])	pIC50 (A549 [2])	Activity (U-87 MG)	Activity [6]	Activity (SF-268 [13])	Activity (A549 [14])	Activity (Caco-2 [15])	other results
CCCCCCCCC[C@H](O)CCCCCC(=O)O	4.30	4.26	inactive	–	–	–	–	–
CCCCCCCCC[C@@H](O)CCCCCCCC(=O)O	–	–	–	Non-Toxic	–	–	–	Activity [3]: 40%; Activity (A549 [4]): inactive; Activity [5]: 73%; Activity (A549 [7]): Active
CCCCCCCCCCC[C@@H](O)CCCCCC(=O)O	4.43	4.42	inactive	Non-Toxic	–	–	–	Activity (INS1 [8]): inactive; Activity (A549 [4]): inactive; Activity [9]: Active; Activity [5]: 95%; pIC50 (SF-268 [10]): 4.57; Activity (A549 [11]): Active; Activity (A549 [12]): Active; Activity (A549 [7]): Active
CCCCCCCCCCCCCCCC(=O)OC(CCCCCCCCC)CCCCCCCC(=O)O (centres undefined)	–	–	–	–	inactive	inactive	inactive	–
CCCCCCCCCCCCCCCC(=O)O	–	–	–	–	inactive	inactive	inactive	–
CCCCCCCCCCCCCCCC(=O)OC(CCCCCCCCCCC)CCCCCC(=O)O (centres undefined)	–	–	–	–	inactive	inactive	inactive	Activity (INS1 [16]): inactive
CCCCCCCCC[C@@H](O)CCCCCC(=O)O	4.38	4.31	inactive	–	–	–	–	–
CCCCCCCC/C=C\CCCCCCCC(=O)OC(CCCCCCCCC)CCCCCCCC(=O)O (centres undefined)	–	–	–	–	inactive	inactive	inactive	–
CCCCCCCCC[C@H](O)CCCCCCCC(=O)O	–	–	–	Non-Toxic	–	–	–	Activity [3]: 40%; Activity [5]: 68%
CCCCCCCCCCCCCCCCCC(=O)O	–	–	–	–	inactive	inactive	inactive	–
CCCCCCCCCCC[C@H](O)CCCCCC(=O)O	4.30	4.30	inactive	Non-Toxic	–	–	–	Activity (INS1 [8]): inactive; Activity (INS1 [16]): inactive; pIC50 (SF-268 [10]): 4.33

From ChEMBL document CHEMBL4673261, “Saturated Hydroxy Fatty Acids Exhibit a Cell Growth Inhibitory Activity and Suppress the Cytokine-Induced β-Cell Apoptosis” (J Med Chem, 2020)
